The source of these data is paper PMC9924099 (Journal of medicinal chemistry, 2021).

Molecules are shown by their SMILES.

One data set deals with WT p53 MCF-7 cells. Put plainly: WST-1 cell proliferation assay. Conditions: MCF-7, 24 h or 72 h; compared to mutant p53 cells. Type of data set: cell-based, human. The method in brief: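 WST-1 assay. Test compound in DMSO was added to cells at 40,000 cells/ml, giving 1% DMSO final, and plated at 4,000 cells/well in duplicate; medium-only wells served as background. Incubation was 24 h or 72 h at 37 °C, then WST-1 for 2 h and OD450 read. Proliferation is expressed as % of DMSO control; triplicate experiments. MCF-7 grown in RPMI 1640, MDA-MB-436 in DMEM.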

The conditions of data set [1]: human, in vivo; cited from earlier work.
Data set [2] concerns the target p53^R273H in MDA-MB-468 cells (Homo sapiens, UniProt P04637, R273H). As to the kind of experiment: Western blot of p53 expression. Format: cell-based. Particulars: MDA-MB-468, 6 μM or 12 μM, 24 h. A digest of the protocol:
(§1)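 Cells were treated 24 h with 6 μM or 12 μM test compound or DMSO and lysed in NP-40/Tris-Cl pH 8.0 buffer with protease inhibitors. Load on 4–12% SDS-PAGE was 20 μg for MDA-MB-231 and MDA-MB-468 or 50 μg for MCF-7. After PVDF transfer, blots were probed with p53 DO-1 antibody, reprobed for GAPDH as loading control and developed by ECL.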

Another data set deals with WT p53 in MCF-7 cells (Homo sapiens, UniProt P04637). Put plainly: Western blot of p53 expression. Format: cell-based. Particulars: MCF-7, 6 μM or 12 μM, 24 h. The method in brief:
as §1
In general terms: In western blotting, separated proteins are transferred to a membrane and probed.

Data set [3] addresses p53^R280K in MDA-MB-231 cells (Homo sapiens, UniProt P04637, R280K). As to the kind of experiment: Western blot of p53 expression. Particulars: MDA-MB-231, 6 μM or 12 μM, 24 h. Format: cell-based. A digest of the protocol: as §1
In data set [4] the test system is caspase 3 and PARP1 in p53^R280K MDA-MB-231 cells. Put plainly: Western blot of caspase 3 and PARP1. Type of data set: cell-based, human. Particulars: MDA-MB-231, 24 h. A digest of the protocol: (§2)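 Cells grown in RPMI 1640 with 10% FBS, 1% penicillin/streptomycin and 1% L-glutamine, then given test compound or DMSO control for 24 h. Lysed 30 min on ice in Tris-Cl pH 8.0/NaCl/glycerol/NP-40/EDTA buffer with protease inhibitors, then cleared. 100 μg lysate run on 4-12% SDS-PAGE, transferred to PVDF, probed with anti-PARP and anti-caspase 3 (1:1000 each). ECL detection.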

A short description of the next data set: Log P determination. Type of data set: physicochemical. Particulars: octanol/sodium phosphate buffer (pH 7.4).
Data set [5] relates to caspase 3 and PARP1 in p53^R273H MDA-MB-468 cells. As to the kind of experiment: Western blot of caspase 3 and PARP1. Particulars: MDA-MB-468, 24 h. Type of data set: cell-based, human. The method in brief:
as §2

The subject of data set [6] is caspase 3 and PARP1 in WT p53 MCF-7 cells. Put plainly: Western blot of caspase 3 and PARP1. Format: cell-based, human. Particulars: MCF-7 (caspase 3-deficient), 24 h. The method in brief: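 MCF-7 cells were treated with test compound or DMSO for 24 h and lysed on ice for 30 min (20 mM Tris-Cl pH 8.0, 137 mM NaCl, 10% glycerol, 1% NP-40, 2 mM EDTA, protease inhibitors). Lysates were cleared at 18,500 × g. 100 μg lysate was run on 4–12% SDS-PAGE, transferred to PVDF and probed with anti-PARP and anti-caspase 3 (1:1000), HRP secondary and ECL. GAPDH served as loading control.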

One may read the logP as the decadic logarithm of the partition coefficient of the neutral form, usually between octanol and water. A high value points to a more lipophilic compound. Regarding `S=C=NCCc1ccccc1` [PEITC, Phenethyl isothiocyanate, reference compound], the “inhibition of cell proliferation / sensitivity (in words)” value in the data set on WT p53 MCF-7 cells is “considerably less sensitive”. Besides, the estimated half-life in [1] is given as ~ 2.4 h. Besides, the “mutant p53 expression (western blot)” value in data set [2] and in data set [3] was “significant decrease” each time. The “WT p53 expression (western blot)” value on WT p53 in MCF-7 cells was “increase in p53 levels”. Moreover, the “levels of uncleaved caspase 3, uncleaved PARP1 and cleaved-PARP1” value in [4] is “significant decrease in the levels of uncleaved caspase 3 and accumulation of cleaved-PARP1 fragments”; in data set [5] it was “significant decrease in the levels of uncleaved caspase 3 and accumulation of cleaved-PARP1 fragments”. This compound registered a logP at 18 h in the data set “Log P determination” of 3.5. For the same compound, the “levels of uncleaved PARP1 and cleaved-PARP1” value in data set [6] is “significant decrease in the levels of uncleaved PARP1 and accumulation of cleaved-PARP1”.
